Tb hexokinase – blocks Trypanosoma brucei hexokinase 1 activity; recombinant TbHK1, G6PDH-coupled NADH A340; inhibition, % at 10 µM; AID 1430; 220,000 tested, 0.11% active;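 active = inhibition of 50% or more in the single-dose primary screen; inactive = inhibition below 50%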
Dynein transport – blocks dynein driven cargo transport along microtubules; AID 1381; 220,000 tested, 0.47% active; z-score, hits read low; 3617.4 mouse cells, GR-EGFP nuclear translocation imaging; test concentration mostly 20 µM; stimulated with dexamethasone, 1 µM; active compounds read low;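 active = plate z-score of nuclear minus cytoplasmic receptor signal below a set negative limit, without overly bright fluorescence or cell loss, cut at about -3.5 in these data, passing the limit was not always enough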;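 note: z-score of nuclear minus cytoplasmic ring GR-EGFP intensity difference per well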
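Also added: dexamethasone, 1.0 µM final. Medium: tet-free, stripped-serum medium. Detection: fixed, Hoechst-stained cells imaged at 10x for EGFP. Read-out: nuclear-to-cytoplasmic GR-EGFP distribution per well. Times: induction 48 h, compound 1 h, agonist 30 min.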
Biofilm kill mix – mixture kills Candida albicans biofilm cells; C. albicans biofilm persisters + clotrimazole, fluorescence viability; primary screen in compound mixtures of four per well; inhibition, % at 7.6 µM; 120,000 tested, 0.02% active; AID 1242;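 active = inhibition above 30.3% in the primary screen of four-compound pools, then above 30% when the compound was retested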;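 note: compounds exposed to preformed 24 h biofilms for 48 h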
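System: C. albicans CAF4-2 wild-type biofilms; Medium: RPMI/MOPS medium, pH 7.0; Reagent: Clotrimazole, 50 µg/mL; Times: biofilm formation 24 h, compound exposure 48 h, 37 °C; Detection: 2-h Alamar Blue fluorescence, 535/590 nm excitation/emission; Evaluation: percent inhibition of biofilm viability.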
S1P4 ag – activates the human S1P4 receptor; O95977; S1P4-expressing cell line, agonist reporter assay; activation, % at 4.98 µM; 220,000 tested, 0.35% active; AID 1509; in the data active = activation above about 11%
S1P3 antag-1 – antagonists of human S1P3 receptor; 170,000 tested, 0.27% active; inhibition, % at 4.98 µM; Q99500; CHO S1P3 NFAT-BLA reporter, FRET fluorescence, antagonist mode;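 active = inhibition above the plate cutoff, the mean inhibition of test wells on that plate plus 3 SD, cut at about 28% in these data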;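 note: cells challenged with S1P at its EC80 of 0.8 µM; blue over green emission ratio from cleaved BLA substrate after 4 h stimulation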
Target sequence (Q99500 whole entry, looked up): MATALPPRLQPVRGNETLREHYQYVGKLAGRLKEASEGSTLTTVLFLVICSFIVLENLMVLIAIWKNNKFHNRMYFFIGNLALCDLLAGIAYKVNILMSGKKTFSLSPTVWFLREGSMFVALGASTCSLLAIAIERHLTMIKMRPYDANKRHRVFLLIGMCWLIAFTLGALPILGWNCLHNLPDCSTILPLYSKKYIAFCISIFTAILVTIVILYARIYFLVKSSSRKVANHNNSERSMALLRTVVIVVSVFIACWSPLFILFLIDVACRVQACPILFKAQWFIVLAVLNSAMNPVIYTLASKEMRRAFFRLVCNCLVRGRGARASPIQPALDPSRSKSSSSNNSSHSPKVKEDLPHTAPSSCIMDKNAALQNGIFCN
S1P4 antagonist – antagonists of human S1P4 receptor; S1P4-expressing cells, antagonist mode, reporter read-out; inhibition, % at 4.98 µM; 220,000 tested, 0.26% active; in the data active = inhibition above about 29%
S1P3 antag-2 – confirmation of human S1P3 receptor antagonists; CHO S1P3 NFAT-BLA reporter, FRET, antagonist mode; inhibition, % at 4.98 µM; 240 tested, 30% active; shares compounds with S1P3 antag-1;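 active = inhibition above the hit threshold that was computed for the earlier primary screen, cut at about 30% in these data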
Large screens that a line does not name were inactive (follow-up assays come after a bar, where shown). An excerpt weighted towards active compounds, which were near 1.3% of everything screened.

Cc1[nH]c2ccccc2c1Cc1nnc(SCC(N)=O)o1	S1P3 antag-1 81.5 (no result: Biofilm kill mix)
O=C(Nc1ccc(N2CCN(C(=O)c3ccco3)CC2)cc1)c1ccc2c(c1)OCO2	none (no result: Biofilm kill mix)
COc1c(F)c(F)c(C(=O)Nc2ccc(-c3nc4ccccc4[nH]3)cc2)c(F)c1F	S1P3 antag-1 28.3 | S1P3 antag-2 inactive
CC(C)c1ccc(NCCC(=O)c2cccs2)cc1	S1P3 antag-1 29.7 | S1P3 antag-2 inactive
CC(c1ccccc1)N1C(=O)/C(=C/c2ccncc2)SC1=S (stereo not given)	none
C/C(=N/Nc1ccc([N+](=O)[O-])cc1)c1ccc(C)cc1C	S1P3 antag-1 32.5 | S1P3 antag-2 inactive
CN(CCC#N)C(=O)COC(=O)c1cc(Cl)cc(Cl)c1N	none
O=C(c1cc(C(=O)N2CCOCC2)c2nc3ccccc3n2c1)c1cc(Cl)cc(Cl)c1O	S1P3 antag-1 30.9 | S1P3 antag-2 inactive
COc1cc(C2=NOC(C(=O)NC3CCCCC3)C2)cc(OC)c1OC (stereo not given)	S1P3 antag-1 96.2 (no result: Biofilm kill mix)
C/C(=N\Nc1ccc([N+](=O)[O-])cc1)c1cc2ccccc2o1	S1P3 antag-1 53.8 | S1P3 antag-2 55.2
COc1ccccc1NC(=O)c1ccc(NC(=O)COC(=O)C2CCCO2)cc1 (stereo not given)	S1P3 antag-1 30.1 | S1P3 antag-2 inactive
O=C1N/C(=C\c2ccc(O)cc2)C(O)=C1C=NCc1ccccc1	S1P3 antag-1 28.7 | S1P3 antag-2 inactive
O=C1SC(SC(=Nc2ccccc2)Nc2ccccc2)C(=O)N1c1ccccc1 (stereo not given)	none
CCCc1nc2oc3c(N4CCNCC4)ncnc3c2c2c1CCCC2	none (no result: Tb hexokinase, Dynein transport, Biofilm kill mix, S1P4 ag, S1P4 antagonist)
CCCCCCCCCn1c2c(c(=N)c3c1CCC3)CCCC2	S1P3 antag-1 55.5 | S1P3 antag-2 40.6
O=C(c1ccc(S(=O)(=O)c2ccc(Cl)cc2)cc1)N1CCOCC1	none
CC(=O)Nc1ncc(Cc2cccc(Cl)c2)s1	S1P3 antag-1 28.5 | S1P3 antag-2 inactive
CN(C(=O)CC1C(=O)NCCN1CC(c1ccccc1)c1ccccc1)C(C1CC1)C1CC1 (stereo not given)	S1P3 antag-1 28.9 | S1P3 antag-2 inactive
CCCN1C(=O)S/C(=C\c2ccc(N3CCOCC3)o2)C1=O	none
CC(C)c1ccc(NC(=O)C2=NNC(=O)CC2)cc1	none
CC(Oc1ccccc1Cl)C(=O)N1CCOCC1 (stereo not given)	S1P3 antag-1 45.7 | S1P3 antag-2 inactive
O=S(=O)(Nc1cccc(-c2ccc3nncn3n2)c1)c1ccc(Cl)s1	none
Cc1cc(C)n(C(=O)COc2ccccc2[N+](=O)[O-])n1	none
O=C(CSc1nc(C2CCCCC2)n(-c2ccccc2)n1)NCC(F)(F)F	S1P3 antag-1 51.2 | S1P3 antag-2 inactive
Cc1sc(NC(=O)C2C3CCC(O3)C2C(=O)O)nc1-c1ccc(CC(C)C)cc1 (stereo not given)	S1P3 antag-1 105.7 | S1P3 antag-2 inactive
COc1ccc(C(=O)Nc2ccc3c(c2)C(=O)c2ccccc2C3=O)cc1OC	none
COc1ccc(-c2[nH]ncc2N=Nc2cc(C)cc(C)c2)cc1	S1P3 antag-1 37.8 | S1P3 antag-2 inactive
O=C(N/N=C/c1ccc([N+](=O)[O-])cc1)c1cc2ccccc2o1	none
Cc1ccc(NC(=O)C(OC(=O)c2ccc(C=O)cc2)c2ccccc2)cc1Cl (stereo not given)	S1P3 antag-1 29.6 | S1P3 antag-2 inactive
O=C1c2cccc3c(N4CCCCC4)ccc(c23)C(=O)N1c1ccccc1O	S1P3 antag-1 48.2 | S1P3 antag-2 33.0
CCOC(=O)C1(Cc2ccccc2)CCCN(Cc2ccc(OCC)c(CO)c2)C1 (stereo not given)	none
O=C(N/N=C/c1cn(-c2ccccc2)nc1-c1cc2ccccc2o1)c1c[nH]c2ccccc12	S1P3 antag-1 31.2 | S1P3 antag-2 inactive
Cc1cccc(Cn2c(=O)n(Cc3ccco3)c(=O)c3ccccc32)c1	none (no result: Biofilm kill mix)
CCc1ccc(N2CC(C(=O)N/N=C/c3cc([N+](=O)[O-])ccc3O)CC2=O)cc1 (stereo not given)	none
Cc1nn(-c2ccccc2)c(Cl)c1/C=N/NC(=O)c1ccc(CNc2ccccc2)o1	S1P3 antag-1 28.2 | S1P3 antag-2 inactive
CCN(CC)S(=O)(=O)c1cccc(C(=O)NC(C)C(c2cccs2)N2CCCC2)c1 (stereo not given)	S1P3 antag-1 29.3 | S1P3 antag-2 inactive
CCOc1ccc(NC(=O)c2oc3ccccc3c2NC(=O)C(C)C)cc1	none (no result: Tb hexokinase, Dynein transport, Biofilm kill mix, S1P4 ag, S1P4 antagonist)
CCCCN(Cc1cc2cccc(C)c2[nH]c1=O)S(C)(=O)=O	none
O=C(Nc1ccc(F)cc1)C(Cc1ccccc1)n1cccc1 (stereo not given)	S1P3 antag-1 36.3 | S1P3 antag-2 inactive
O=C(c1cc(COc2ccc3ncccc3c2)on1)N1CCCCCC1	none
Cc1cc(NC(=O)c2ccc(Cl)cc2)c(C)cc1O	none
Cc1cc(-c2nc(C)c(-c3nnc(SCC(=O)Nc4ccc(Cl)cc4)n3C)s2)no1	none
CCOc1ccc(N/C(N)=N/c2nc(CSc3nnnn3-c3ccccc3)cc(=O)[nH]2)cc1	none
COc1ccc(-n2c(C)cc(/C=N/Nc3nnc(C)n3N)c2C)cc1	S1P3 antag-1 31.4 | S1P3 antag-2 inactive
Cc1cc2nc3c(nc2cc1C)C(O)=C3O	none
COc1ccc(S(=O)(=O)Nc2ccc(O)c(Sc3ncn[nH]3)c2)cc1	none (no result: S1P3 antag-1)
COCCNC(=S)N/N=C/c1ccc(-c2ccc([N+](=O)[O-])cc2)o1	S1P3 antag-1 31.0 | S1P3 antag-2 31.8
CSc1ccc(/C=C/c2cc(=O)c3ccccc3[nH]2)cc1	S1P3 antag-1 29.7 | S1P3 antag-2 inactive
CC(C)(C)NC(=O)COC(=O)CCC(=O)c1cccs1	none
Cc1ccccc1C(=O)N1CCN(c2ccc(NC(=O)c3ccc4c(c3)OCO4)cc2)CC1	S1P3 antag-1 29.7 | S1P3 antag-2 36.0
O=C(O)CCS(=O)(=O)c1nc(-c2cccs2)cc(C(F)(F)F)n1	none (no result: Biofilm kill mix, S1P3 antag-1)
O=C(c1cccnc1)N(Cc1ccccc1)c1ccccc1	none (no result: Biofilm kill mix)
NS(=O)(=O)c1ccc(Oc2ccc(S(N)(=O)=O)cc2)cc1	none
CC(C)CNc1nc(SCC(=O)Nc2ccccc2)nc(N2CCOCC2)n1	none
COc1ccc2[nH]c3c(N4CCc5ccccc5C4)ncnc3c2c1	S1P3 antag-1 30.9 | S1P3 antag-2 inactive
Cc1cccc(NC2=C/C(=N/S(=O)(=O)c3cccs3)c3ccccc3C2=O)c1	none
O=C(NC1CCCC1)c1cc(COc2ccc3ncccc3c2)on1	S1P3 antag-1 34.7 | S1P3 antag-2 inactive
O=C1c2cccc3c(N4CCCCC4)ccc(c23)C(=O)N1c1ccc(O)cc1	none
CC(C)CC(NC(N)=O)C(=O)NCc1ccccc1Cl (stereo not given)	none
